Laboratory results published in ChEMBL document CHEMBL1133106, “Synthesis and evaluation of peptidomimetics as selective inhibitors and active site probes of nitric oxide synthases” (J Med Chem, 2000).
pKi: −log10 of the molar value. Non-standard residues stand in square brackets, D forms with d. Residues, ends and D or L forms follow the SMILES beside them. *: point of attachment. Arg(NO2) = N=C(NCCC[C@H](N)C(=O)O)N[N+](=O)[O-]; NMeDab = CN[C@@H](CCN)C(=O)O; Orn = NCCC[C@H](N)C(=O)O; Dab = NCC[C@H](N)C(=O)O; Cbz = O=C(OCc1ccccc1)*; OtBu = CC(C)(C)O*

Columns and labels:
[1] = Ratio of binding affinity of eNOS to nNOS
In short: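 Ratio of apparent Ki values (eNOS Ki over nNOS Ki). Recombinant bovine eNOS and nNOS were isolated from E. coli expression. NO formation was followed by the hemoglobin capture assay with 10 µM L-arginine and at least three inhibitor concentrations.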

[2] = molecular target: T1, Nitric oxide synthase 3 (Bos taurus, UniProt P29473)
T1 sequence (P29473 whole entry): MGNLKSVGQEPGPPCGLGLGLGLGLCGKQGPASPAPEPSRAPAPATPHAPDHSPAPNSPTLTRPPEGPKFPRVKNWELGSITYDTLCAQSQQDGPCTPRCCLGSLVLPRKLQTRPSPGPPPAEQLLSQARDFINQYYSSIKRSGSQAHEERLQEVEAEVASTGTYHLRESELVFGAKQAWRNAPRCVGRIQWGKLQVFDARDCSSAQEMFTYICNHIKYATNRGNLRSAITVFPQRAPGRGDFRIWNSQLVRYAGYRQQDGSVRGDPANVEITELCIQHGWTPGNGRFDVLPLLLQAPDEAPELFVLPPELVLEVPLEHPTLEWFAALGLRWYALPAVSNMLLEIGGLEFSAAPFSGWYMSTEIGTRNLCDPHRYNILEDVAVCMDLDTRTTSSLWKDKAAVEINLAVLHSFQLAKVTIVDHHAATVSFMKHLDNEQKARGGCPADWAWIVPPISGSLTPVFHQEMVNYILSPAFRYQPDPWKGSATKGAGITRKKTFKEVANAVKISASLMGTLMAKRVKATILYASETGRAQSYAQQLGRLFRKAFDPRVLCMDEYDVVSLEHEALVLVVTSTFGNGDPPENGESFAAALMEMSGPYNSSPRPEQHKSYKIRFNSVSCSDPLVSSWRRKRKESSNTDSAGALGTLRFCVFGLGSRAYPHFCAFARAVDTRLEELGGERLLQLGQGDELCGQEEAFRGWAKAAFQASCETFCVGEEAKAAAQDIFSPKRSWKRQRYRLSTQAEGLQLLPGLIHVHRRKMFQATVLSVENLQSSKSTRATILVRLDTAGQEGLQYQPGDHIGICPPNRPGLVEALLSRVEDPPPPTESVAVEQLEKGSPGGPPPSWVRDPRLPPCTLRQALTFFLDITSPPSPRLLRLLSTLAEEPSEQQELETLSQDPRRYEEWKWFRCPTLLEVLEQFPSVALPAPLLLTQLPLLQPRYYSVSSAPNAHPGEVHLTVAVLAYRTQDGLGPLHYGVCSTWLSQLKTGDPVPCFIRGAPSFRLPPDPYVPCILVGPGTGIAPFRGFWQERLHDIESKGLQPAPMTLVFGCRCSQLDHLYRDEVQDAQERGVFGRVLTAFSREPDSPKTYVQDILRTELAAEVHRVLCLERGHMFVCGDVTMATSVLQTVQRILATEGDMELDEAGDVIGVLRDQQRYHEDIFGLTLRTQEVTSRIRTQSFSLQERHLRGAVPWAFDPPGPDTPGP

[3] = molecular target: T2, Nitric oxide synthase, inducible (Mus musculus, UniProt P29477)
T2 sequence (P29477 whole entry): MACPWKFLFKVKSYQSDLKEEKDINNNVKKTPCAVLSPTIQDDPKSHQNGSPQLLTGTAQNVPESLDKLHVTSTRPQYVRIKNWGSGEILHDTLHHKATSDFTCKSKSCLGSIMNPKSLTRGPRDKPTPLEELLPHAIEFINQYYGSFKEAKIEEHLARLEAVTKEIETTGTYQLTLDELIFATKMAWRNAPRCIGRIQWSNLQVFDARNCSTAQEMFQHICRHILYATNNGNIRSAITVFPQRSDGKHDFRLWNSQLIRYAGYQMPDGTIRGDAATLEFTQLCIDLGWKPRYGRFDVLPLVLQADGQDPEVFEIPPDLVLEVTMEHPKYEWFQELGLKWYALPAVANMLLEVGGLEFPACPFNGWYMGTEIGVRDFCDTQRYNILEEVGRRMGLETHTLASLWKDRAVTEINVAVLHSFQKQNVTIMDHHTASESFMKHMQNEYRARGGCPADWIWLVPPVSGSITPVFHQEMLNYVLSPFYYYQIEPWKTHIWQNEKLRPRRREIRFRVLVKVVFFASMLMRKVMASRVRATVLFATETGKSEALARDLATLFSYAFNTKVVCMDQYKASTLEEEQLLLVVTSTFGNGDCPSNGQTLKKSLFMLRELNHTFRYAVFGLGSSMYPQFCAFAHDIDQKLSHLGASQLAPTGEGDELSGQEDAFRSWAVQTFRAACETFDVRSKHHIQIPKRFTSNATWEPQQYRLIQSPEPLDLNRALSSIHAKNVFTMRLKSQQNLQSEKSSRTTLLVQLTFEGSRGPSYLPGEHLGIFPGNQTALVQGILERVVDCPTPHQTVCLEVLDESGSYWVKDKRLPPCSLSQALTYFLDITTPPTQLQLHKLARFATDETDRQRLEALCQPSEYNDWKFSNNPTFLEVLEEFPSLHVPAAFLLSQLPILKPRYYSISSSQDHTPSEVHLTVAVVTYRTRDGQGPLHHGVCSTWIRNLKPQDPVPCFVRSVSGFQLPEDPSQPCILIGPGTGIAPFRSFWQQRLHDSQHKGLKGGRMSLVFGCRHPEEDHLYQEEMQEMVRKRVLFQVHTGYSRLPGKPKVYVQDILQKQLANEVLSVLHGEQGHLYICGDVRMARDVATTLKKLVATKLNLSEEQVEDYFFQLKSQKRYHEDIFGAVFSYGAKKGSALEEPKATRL

[4] = Binding affinity against bovine brain nNOS (neuronal).

| SMILES | Ratio [1] | pKi [2] | pKi [3] | pKi [4] |
| --- | --- | --- | --- | --- |
| CN(C(=O)[C@@H](N)CCC/N=C(\N)N[N+](=O)[O-])[C@@H](CCCN)C(N)=O | 135 | 3.21 | 2.89 |  |
| CC(C)(C)OC(=O)[C@H](CCN)NC(=O)[C@@H](N)CCCNC(=N)N[N+](=O)[O-] (H-[Arg(NO2)]-[Dab]-OtBu) |  | 3.54 | 3.38 |  |
| COC(=O)[C@H](CCN)NC(=O)[C@@H](N)CCC/N=C(\N)N[N+](=O)[O-] (H-[Arg(NO2)]-[Dab]-OMe) | 798 |  |  |  |
| NCCCC[C@H](NC(=O)[C@@H](N)CCC/N=C(\N)N[N+](=O)[O-])C(N)=O (H-[Arg(NO2)]-Lys-NH2) |  |  |  | 6.35 |
| NCCCCNC(=O)[C@@H](N)CCC/N=C(\N)N[N+](=O)[O-] | 200 |  |  |  |
| CN(C(=O)[C@@H](N)CCCNC(=N)N[N+](=O)[O-])[C@@H](CCN)C(N)=O (H-[Arg(NO2)]-[NMeDab]-NH2) |  | 4.02 | 3.47 |  |
| N=C(NCCC[C@H](N)C(=O)N(CCCN)CC(N)=O)N[N+](=O)[O-] |  | 3.97 | 3.00 |  |
| N=C(NCCC[C@H](N)C(=O)NCCCCN)N[N+](=O)[O-] |  | 4.15 | 3.97 |  |
| CC(=O)N[C@@H](CCCNC(=N)N[N+](=O)[O-])C(=O)N[C@@H](CCN)C(N)=O (Ac-[Arg(NO2)]-[Dab]-NH2) |  | 3.58 | 2.59 |  |
| COC(=O)[C@H](CCN)NC(=O)[C@@H](N)CCCNC(=N)N[N+](=O)[O-] (H-[Arg(NO2)]-[Dab]-OMe) |  | 3.33 | 4.57 |  |
| N=C(NCCC[C@H](N)C(=O)N[C@@H](CCN)C(=O)O)N[N+](=O)[O-] (H-[Arg(NO2)]-[Dab]-OH) |  | 4.01 | 2.92 |  |
| N=C(NCCC[C@H](N)C(=O)NCCCN)N[N+](=O)[O-] |  | 3.67 | 3.93 |  |
| N=C(NCCC[C@H](NC(=O)OCc1ccccc1)C(=O)N[C@@H](CCN)C(N)=O)N[N+](=O)[O-] (Cbz-[Arg(NO2)]-[Dab]-NH2) |  | 3.08 | 2.80 |  |
| CN(C(=O)[C@@H](N)CCC/N=C(\N)N[N+](=O)[O-])[C@@H](CCN)C(N)=O | 40 |  |  |  |
| NCCCCN(CC(N)=O)C(=O)[C@@H](N)CCC/N=C(\N)N[N+](=O)[O-] | 4 | 3.71 | 2.96 |  |
| CN(C(=O)[C@@H](N)CCC/N=C(\N)N[N+](=O)[O-])[C@@H](CCCCN)C(N)=O | 86 | 3.20 | 2.72 |  |
| CC(C)(C)OC(=O)[C@H](CCN)NC(=O)[C@@H](N)CCC/N=C(\N)N[N+](=O)[O-] (H-[Arg(NO2)]-[Dab]-OtBu) | 28 |  |  |  |
| N=C(NCCC[C@H](N)C(=O)N(CCN)CC(N)=O)N[N+](=O)[O-] |  | 4.26 | 3.12 |  |
| CC(=O)N[C@@H](CCC/N=C(\N)N[N+](=O)[O-])C(=O)N[C@@H](CCN)C(N)=O (Ac-[Arg(NO2)]-[Dab]-NH2) | 9 |  |  |  |
| N=C(NCCC[C@H](N)C(=O)NCCN)N[N+](=O)[O-] |  | 3.70 | 4.00 |  |
| NCCCNC(=O)[C@@H](N)CCC/N=C(\N)N[N+](=O)[O-] | 163 |  |  |  |
| NCCCN(CC(N)=O)C(=O)[C@@H](N)CCC/N=C(\N)N[N+](=O)[O-] | 3.5 |  |  |  |
| NCCNC(=O)[C@@H](N)CCC/N=C(\N)N[N+](=O)[O-] | 368 |  |  |  |
| NCCC[C@H](NC(=O)[C@@H](N)CCC/N=C(/N)N[N+](=O)[O-])C(N)=O (H-[Arg(NO2)]-[Orn]-NH2) |  |  |  | 6.48 |
| NCC[C@H](NC(=O)[C@H](CCC/N=C(\N)N[N+](=O)[O-])NC(=O)OCc1ccccc1)C(N)=O (Cbz-[Arg(NO2)]-[Dab]-NH2) | 16 |  |  |  |
| NCCN(CC(N)=O)C(=O)[C@@H](N)CCC/N=C(\N)N[N+](=O)[O-] | 3 |  |  |  |
| NCC[C@H](NC(=O)[C@@H](N)CCC/N=C(\N)N[N+](=O)[O-])C(=O)O (H-[Arg(NO2)]-[Dab]-OH) | 3.5 |  |  |  |
